Bioassay records from PubChem BioAssay.
Sampled rows, rich in hits. Any-hit rate of the full collection: about 1.5%.
T cell modulator: modulators of CD8 T cell-vesicle binding, primary screen, mouse 2C CD8+ T cells, flow cytometry; 2C CD8+ T cell-vesicle binding; stronger effect = lower value; AID 2052, 2009; response (vesicle binding), % at 7 µM; 0.068% of 330,000 active;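 active means response, share of CD8 T cells binding vesicles, and their 90th percentile fluorescence all below set limits, cut at about 80% in these data, passing the limit was not always enough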;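 further: values below 100% mean blocked vesicle binding to the CD8+ T cells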
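Assay system – 2C mouse CD8+ T cells · Also added – QL9-loaded Drosophila micro-vesicles · Timing – Cell–vesicle co-incubation 1.5 h at 37 °C, staining 20 min on ice · Signal – flow cytometry of vesicle-bound cells · Measure – percent CD8+ FL2 mean versus row control · Controls – Peptide-free naked vesicles (low) and QL9 vesicles with 0.7% DMSO vehicle (high)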
VLA-4 inh: inhibition in human VLA-4 binding assay, primary screen, VLA-4 allosteric modulator project, MLPCN library, flow cytometry, VLA-4 expressing cells; inhibition, % (about 7 µM as worked out from the volumes in the protocol); Integrin alpha-4 (Homo sapiens), P13612; ligand binding flow cytometry; 0.2% of 330,000 active; in the data active means inhibition above about 50%
CHT PAM: CHT positive allosteric modulators, primary screen, cell-based, membrane potential dye, choline EC20; High affinity choline transporter 1 (Homo sapiens), Q9GZV3; CHT-expressing cells; stronger effect = higher value; LV-AA mutant CHT in HEK293 cells; AID 488977, 2010; B-score at 10 µM; 0.49% of 310,000 active;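 active means initial fluorescence not abnormally high and integrated response B-score, plate-corrected, over 3 SD above library mean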
Target sequence (Q9GZV3 whole entry, looked up): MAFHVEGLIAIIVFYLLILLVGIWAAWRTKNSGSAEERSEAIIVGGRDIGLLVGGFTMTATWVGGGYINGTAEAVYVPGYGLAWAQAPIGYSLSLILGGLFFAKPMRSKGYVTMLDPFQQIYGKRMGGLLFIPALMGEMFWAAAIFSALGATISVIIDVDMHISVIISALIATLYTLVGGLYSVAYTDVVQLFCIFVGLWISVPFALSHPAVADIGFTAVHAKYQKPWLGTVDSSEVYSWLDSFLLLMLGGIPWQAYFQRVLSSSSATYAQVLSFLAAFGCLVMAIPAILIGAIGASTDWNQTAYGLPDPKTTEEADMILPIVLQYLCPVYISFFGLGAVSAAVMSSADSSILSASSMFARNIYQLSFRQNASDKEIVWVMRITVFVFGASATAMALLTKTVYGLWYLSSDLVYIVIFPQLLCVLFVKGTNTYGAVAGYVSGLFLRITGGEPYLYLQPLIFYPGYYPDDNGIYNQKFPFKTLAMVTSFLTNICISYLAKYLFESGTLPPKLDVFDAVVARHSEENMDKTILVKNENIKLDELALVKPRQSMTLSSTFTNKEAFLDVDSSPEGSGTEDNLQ
CHT block: inhibitors of human choline transporter CHT; CHT-expressing cells, membrane potential dye, choline response; stronger effect = lower value; 0.86% of 310,000 active; B-score at 10 µM;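 active means B-score over 3 SD under the library average, and starting fluorescence ratio not unusually high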;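 further: choline stimulus applied at its EC90 after an EC20 pre-addition; B-score computed on integrated fluorescence ratio after choline addition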
CHT act confirm: CHT activators, confirmation, cell-based, membrane potential dye, duplicate. CHT-expressing cells, membrane potential dye fluorescence (FDSS); % of choline EC20–EC90 response window; HEK293 expressing CHT LV-AA mutant; choline added at its EC20. activation, % at 10 µM. shares compounds with CHT PAM. 91% of 2,500 active;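 active means primary screen active, with duplicate mean activation above negative control mean plus 3 SD, cut at about 11% in these data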
HEK293 MP dye: membrane potential response in parental HEK293 cells, counter-screen for CHT activator project, cell-based, membrane potential dye | membrane potential dye fluorescence (FDSS); measured after EC20 choline addition | ratio readout change at 10 µM, hits read low | 62% of 2,500 active | shares compounds with CHT PAM;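 active means duplicate-averaged ratio beyond 3 SD from buffer wells, up or down, though filed actives are nearly all decreases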
Active calls of the source: *; i = inactive; x = no result given.

SMILES	T cell modulator	VLA-4 inh	CHT PAM	CHT block	CHT act confirm	HEK293 MP dye
O=C(CS(=O)CC(=O)N(c1ccccc1)C(C(=O)NC1CCCC1)c1cccs1)Nc1ccc(F)cc1 (centres undefined)	358.0	1.1	i	i	x	x
Cc1cc(C)n2[nH]c(=O)c(N=Nc3ccc(S(N)(=O)=O)cc3)c2n1	217.7	0.4	9.18*	i	70.4*	-80.6*
CCOC(=O)c1c(NC(=O)CSc2nc3ccccc3o2)sc(C(C)=O)c1C	343.2	-9.7	9.07*	i	11.8*	i
NC(=O)CC(NC(=O)Cc1cccc2ccccc12)c1ccc(N2CCCCCCC2)c([N+](=O)[O-])c1 (centres undefined)	322.7	-3.0	i	i	x	x
COc1ccc(C(=O)C(C)[n+]2ccc(C)c3ccccc32)cc1[N+](=O)[O-] (centres undefined)	244.9	-60.7	6.53*	i	42.6*	-39.8*
Cc1cc[n+](CC(=O)c2ccccc2)c2ccccc12	203.3	-6.0	6.58*	i	34.4*	-35.8*
COC(=O)CSc1nc2ccc(NC(=O)c3ccccc3C(=O)N3CCOCC3)cc2s1	310.7	-2.6	i	i	x	x
CC(C)(C)n1ncc2c(=O)n(CC(=O)c3ccccc3)cnc21	353.8	-5.1	i	i	x	x
COC(=O)c1c(NC(NC(=O)c2ccccc2)(C(F)(F)F)C(F)(F)F)sc2c1CCN(C)C2	127.1	x	7.19*	i	69.5*	-58.6*
CN1CCN(c2ccc([N+](=O)[O-])cc2NC(=O)c2cccs2)CC1	686.2	3.5	6.57*	i	51.6*	-82.3*
CCC(C(=O)NC1CCCC1)N(Cc1ccco1)C(=O)CNS(=O)(=O)c1ccccc1 (centres undefined)	270.2	0.3	i	i	x	x
Cc1ccc(C(=O)c2c3ccc(C(F)(F)F)cc3[n+]([O-])n2CCCC(N)=O)cc1	192.3	3.2	i	i	x	x
COc1ccc(OCC(=O)NCCCCCCNC(=O)COc2ccc(OC)cc2)cc1	183.0	-18.7	i	i	x	x
CN(C)c1nc(N)c([N+](=O)[O-])c(NCCO)n1	272.5	21.6	i	i	x	x
CCCCCCCn1c2c(c(=N)c3ccccc31)CCC2	115.9	-7.8	16.8*	i	75.0*	-42.8*
Cc1ccc(Nc2nc(-c3c(C)nc4ncccn34)cs2)cc1	318.1	14.7	6.75*	i	28.8*	i
Cc1cc(N2CCOCC2)nc2ccc(NC(=S)NCCC(C)C)cc12	219.8	7.3	i	i	19.2*	-25.3*
NS(=O)(=O)c1ccc(NNC(=O)c2ccccc2)cc1	284.1	4.8	i	i	x	x
O=C1CCN(Cc2ccccc2)CCN1[C@H](COc1ccccc1)Cc1ccccc1	404.2	3.2	6.66*	i	23.8*	i
COc1cccc(N2CCc3c(C)nc4ccc(Cl)cc4c32)c1	236.4	-2.9	i	i	41.5*	-28.7*
O=C(Nc1nnc(S(=O)(=O)N2CCCC2)s1)c1cccc([N+](=O)[O-])c1	862.1	-0.6	i	i	x	x
CCOCCCN(C(=O)c1snc(C(N)=O)c1N)C(C(=O)NC1CCCC1)c1ccc(OC)cc1 (centres undefined)	186.4	1.8	i	i	x	x
CCOC(=O)c1c(CSCc2ccccc2)oc2ccc(O)c(CN(C)C)c12	417.4	20.7	10.5*	i	24.6*	i
CCOc1ccccc1-n1c(SCC(=O)Nc2nccs2)nnc1-c1ccoc1C	230.3	11.8	i	i	2.8	i
Cc1nc2ccccn2c1-c1ccnc(=S)[nH]1	177.7	-0.6	6.78*	i	37.0*	-35.1*
SMILES	T cell modulator	VLA-4 inh	CHT PAM	CHT block	CHT act confirm	HEK293 MP dye
Cc1cc(N2CCOCC2)nc2ccc(NC(=S)NCCN(C)C)cc12	0.0	-2.1	i	i	45.2*	-33.5*
Cn1c(C(=O)NCCCN2CCCC2=O)cc2c(=O)n(C)c3ccccc3c21	159.3	-21.3	i	i	27.3*	-31.6*
Cc1c(OCC(=O)NCCCN2CCCC2=O)ccc2c3c(c(=O)oc12)CCCC3	277.0	7.1	i	i	x	x
Cc1ccc(C(=O)C[n+]2ccccc2)cc1	201.6	8.1	i	i	x	x
C=CCn1cc(C(=O)OCC)c(=O)c2cc(F)c(F)cc21	675.5	10.0	7*	i	47.7*	-55.8*
CCCCN(C(=O)C(C)N1C(=O)c2ccccc2C1=O)c1c(N)n(CC(C)C)c(=O)[nH]c1=O (centres undefined)	367.4	-6.7	x	x	x	x
CCOc1ccc(Nc2ccnc3cc(Cl)ccc23)cc1	268.6	-0.8	i	i	x	x
Cc1c(O)c(CN2CCCC2)cc2c3c(c(=O)oc12)CCC3	443.1	14.9	9.79*	i	36.9*	-72.5*
CCn1cc(C(=O)NCCCOC)c(=O)c2cc(S(=O)(=O)N(C)C3CCCCC3)ccc21	324.7	-16.1	i	i	x	x
O=C(c1cc([N+](=O)[O-])ccc1N1CCCCC1)N1CCc2ccccc21	147.0	3.2	i	i	35.3*	i
O=C(COC(=O)C1CCN(c2ccc(C(F)(F)F)cn2)CC1)NC1CCCCC1	859.6	-0.8	i	i	6.1	i
CCN1/C(=C/C=C/C=C/C=C/c2sc3ccccc3[n+]2CC)Sc2ccccc21	139.4	-33.3	9.61*	i	28.6*	-35.4*
Cc1cc(N2CCOCC2)n2cc(-c3ccc(F)cc3)nc2n1	306.2	3.6	i	i	31.0*	-21.1*
Cc1cccc(Cn2c(N3CCN(C)CC3)nc3c2c(=O)[nH]c(=O)n3C)c1	155.5	5.9	i	i	x	x
CCOc1ccc(N(CC(=O)Nc2ccc(OC)cc2)S(=O)(=O)c2c(C)noc2C)cc1	312.1	4.3	i	i	x	x
O=c1c2c(nc3cc(-c4ccc(Cl)cc4)[nH]n13)CCS2	224.0	7.7	i	i	x	x
Cc1ccc2nc(-c3ccc(NC(=O)C4CCCO4)cc3)[nH]c2c1 (centres undefined)	518.9	9.0	i	i	x	x
CCOC(=O)Cn1c2c(c(=N)c3c1CCC3)CCCC2	448.7	2.3	i	i	42.0*	-33.7*
O=C(Nc1ccc2nc(SCc3ccc(Cl)cc3)sc2c1)c1ccccc1C(=O)N1CCOCC1	277.6	12.0	i	i	46.3*	i
O=[N+]([O-])c1ccc(Cl)c(-c2ccc(/C=N/n3cnnc3)o2)c1	286.9	-5.0	i	i	39.1*	-50.8*
COc1ccc(CC2(C)OC(c3ccc(C)c([N+](=O)[O-])c3)=NN2C(C)=O)cc1 (centres undefined)	224.2	1.0	i	i	27.0*	i
